ARFGAP1 inh: inhibitors of rat ARFGAP1; Q62848; Arfgap1-stimulated ARF1 GTP hydrolysis, GDP FP detection; inhibition, % at 16.5 µM; 360,000 tested, 0.26% active; AID 651572;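 active means inhibition above a per-plate limit, mean inhibition of low control wells plus 3 SD, cut at about 25% in these data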;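 further: 0% = DMSO wells with enzyme and 100% = wells lacking Arfgap1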
Target sequence (Q62848 1-136 limits assumed): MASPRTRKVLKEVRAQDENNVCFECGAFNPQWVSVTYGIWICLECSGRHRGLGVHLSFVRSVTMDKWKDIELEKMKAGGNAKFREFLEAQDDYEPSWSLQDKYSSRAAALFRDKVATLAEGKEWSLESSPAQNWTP
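system = rat Arfgap1 catalytic domain, aa 1-136 | technique = FP, GDP Alexa 633 tracer displaced from anti-GDP antibody, 620/688 nm | compound = one concentration, 16.5 µM, DMSO 1.26% | medium = HEPES-based buffer, pH 7.5 | timing = compound-enzyme preincubation 20 min, reaction 120 min, detection 60 min, 25 °C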
ASAP1 inh: blocks human ASAP1-stimulated Arf1 GTP hydrolysis; 360,000 tested, 0.19% active; GDP FP detection; inhibition, % at 16.5 µM; in the data active means inhibition above about 25%;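 further: 0% = vehicle with enzyme and substrate and 100% = no enzyme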
rCAG binder: molecules binding r(CAG) RNA repeats | AID 651821 | r(CAG) RNA repeat, TO-PRO-1 dye displacement fluorescence | 370,000 tested, 1.3% active | inhibition, % at 3 µM;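 active means inhibition above the plate cutoff, the mean of all test compounds on that plate plus 3 SD, cut at about 35% in these data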;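 further: 0% = DMSO alone and 100% = 100 µM mitoxantrone as full dye displacement; higher means more dye released from RNA so lower well fluorescence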
NadD inh: inhibitors of Staphylococcus aureus NadD; inhibition, % at 20 µM; 360,000 tested, 0.78% active; purified NadD enzyme, colorimetric absorbance read-out; in the data active means inhibition above about 26%
rCAG binder conf: r(CAG) RNA repeat binding, confirmation | shares compounds with rCAG binder | TO-PRO-1 dye displacement fluorescence | inhibition, % at 3 µM | 4,300 tested, 70% active;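 active means inhibition above a per-plate cutoff, the mean inhibition of sample wells plus 3 SD, cut at about 35% in these data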;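 further: loss of TO-PRO-1 fluorescence as compound displaces dye from 1x1 AA loop RNA; 0% = DMSO only wells and 100% = 100 µM mitoxantrone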
dCAG dye counter: disrupts DNA CAG TO-PRO-1 complex, flagging rCAG hits; d(CAG) DNA oligo TO-PRO-1 dye displacement, fluorescence; 4,300 tested, 94% active; inhibition, % at 3 µM; AID 652068; shares compounds with rCAG binder;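 active means inhibition above its plate's cutoff, the mean test-well inhibition plus 3 SD, cut at about 4.8% in these data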;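 further: 0% = DNA dye mix with DMSO and 100% = 100 µM mitoxantrone; hits displace the dye from DNA and so lower well fluorescence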
An asterisk follows results filed as active; . = not tested or not shown; ! = not active in a repeat. A selection: hits, their analogues and other compounds. The true share with any hit is near 2.2%.

SMILES	ARFGAP1 inh	ASAP1 inh	rCAG binder	NadD inh	rCAG binder conf	dCAG dye counter
O=C(N[C@H](Cc1ccc(Cl)cc1)C(=O)O)OCC1c2ccccc2-c2ccccc21	0	-1	40*	2	66*	24*
CC(=O)Nc1ccc(S(=O)(=O)Nc2nc3ccccc3nc2Nc2ccc3ccccc3c2)cc1	5	2	75*	-5	93*	82*
CCOc1ccc(Cc2c(C)[nH]c3ccc(C(=O)O)cc3c2=S)cc1	-3	-2	36*	1	32	7.6*
C=CCn1c(=NC(=O)c2ccc(S(=O)(=O)N3CCCc4ccccc43)cc2)sc2cc(S(N)(=O)=O)ccc21	8	1	16	25	.	.
COc1ccc(-c2nc(-c3ccccc3)c(-c3cc([N+](=O)[O-])ccc3C)[nH]2)cc1O	0	13	17	14	.	.
CCc1ccc([C@@H]2CC=C(C(=O)O)[C@H](c3ccc(F)cc3)N2S(=O)(=O)c2ccc(C)cc2)cc1	-2	10	80*	5	62*	24*
COc1ccc(/C=C2/C(=O)N(c3ccccc3)N=C2C)cc1	.	.	.	-7	.	.
COCCCNC(=O)/C=C/c1ccc(Cl)cc1Cl	2	7	-3	2	.	.
CCOC(=O)C1=C(C)N=c2s/c(=C\c3ccc(C(=O)O)cc3)c(=O)n2C1c1ccc(F)cc1 (stereo not drawn)	9	10	6	26	.	.
Cc1c(CC(=O)N[C@@H](C)C(=O)O)c(=O)oc2c(C)c3occ(-c4ccccc4)c3cc12	5	11	38*	2	50*	15*
O=C(NC(Cc1c[nH]c2ccccc12)C(=O)O)OCC1c2ccccc2-c2ccccc21 (stereo not drawn)	-1	-8	69*	5	59*	18*
C=CCN1[C@@H](C)COc2cccc(N3CCCC3)c2S1(=O)=O	.	.	0	.	.	.
O=C(C1CCCN(S(=O)(=O)c2ccc([N+](=O)[O-])cc2)C1)N1CCN(Cc2ccccc2)CC1 (stereo not drawn)	.	.	0	.	.	.
CCOC(=O)c1ccc(S(=O)(=O)Nc2nc3cc(S(=O)(=O)NC4=NCCCCC4)ccc3s2)cc1	8	-1	59*	7	56*	23*
Cc1ccc2c(c1C)NC(C(=O)O)C1CC=CC21 (stereo not drawn)	.	.	.	17	.	.
COc1ccc(NS(=O)(=O)c2cc(NC(=O)CCNC(C)=O)ccc2N2CCCCC2)cc1	-2	-3	2	0	.	.
COc1ccc(/C=C2\SC(=S)N(NS(=O)(=O)c3ccc(C)cc3)C2=O)c(OC)c1	2	-8	87*	14	85*	58*
C/C(=N\NC(=O)c1cc2ccccc2cc1O)c1cc2ccccc2o1	-10	-1	50*	49*	40*	15*
O=S(=O)(Nc1ncnc2sc3c(c12)CCC3)c1ccc(Cl)s1	-14	1	57*	3	35*	11*
CCOC(=O)C1=C(CC)Nc2ccccc2N/C1=N\S(=O)(=O)c1cc(Br)ccc1Br	1	-13	63*	2	59*	21*
Cc1ccc(C)c(C(O)c2ncc(-c3ccccc3Cl)[nH]2)c1 (stereo not drawn)	-5	2	-1	-10	.	.
C=C(C)C(=O)Nc1ccc(OC(F)(F)C(F)F)c(NC(=O)C(=C)C)c1	6	10	44*	-2	0	-2
NS(=O)(=O)c1ccc(-c2ccc(/C=C3\C(=O)Nc4cc(Cl)ccc43)o2)cc1	6	13	46*	20	26	21*
COc1cc(/C=C2/C(=O)NN(c3ccc(F)cc3)C2=O)cc(Cl)c1O	12	-11	15	-1	.	.
Cc1ccc(S(=O)(=O)/N=C2/NC(=O)/C(=C\c3ccccc3)S2)cc1	-4	6	83*	6	76*	36*
COc1cc(COc2ccc3c(C)c(CCC(=O)O)c(=O)oc3c2)cc(OC)c1OC	5	8	12	-7	.	.
Cc1ccc(S(=O)(=O)NC(=O)C2(C)CCN2C(=O)Cc2ccc(C(C)(C)C)cc2)cc1 (stereo not drawn)	1	-13	43*	-6	30	7.2*
COc1cc(-n2c(C)nc3cc(C(=O)N4CCCC4)ccc32)cc(OC)c1OC	.	.	1	.	.	.
Cc1cc(OCC(=O)NC(Cc2ccc(Cl)cc2)C(=O)O)c2c(C)c(C)c(=O)oc2c1 (stereo not drawn)	12	-3	45*	1	42*	9.4*

Source: PubChem BioAssay (several laboratories)
